We go through 14 compounds from PubChem BioAssay.

Assay [1] can be described thus: inhibitors of TNFa-induced NFkB p65 translocation, primary screen, imaging, HUVEC, MLSMR starter and 10KST1 sets (AID 438;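 active = inhibition above 20% together with a positive visual image hit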;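 note: compound added about 3h40 before a 20 min TNFalpha stimulation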;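 for inhibition: signal is the nuclear over cytoplasmic p65 intensity ratio per well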). The following applies: HUVEC TNFa-induced p65 nuclear translocation; cell count: measured here: nuclei count (cytotoxicity indicator), at 2.08 µM; inhibition: at 2 µM, stronger effect = higher value, 0% TNFa-plus-vehicle, 100% no-TNFa wells.
Assay [2] is described as follows: inhibitors of mutant huntingtin aggregation, primary screen, imaging, exon1htt(103Q)mCFP cells, high-content imaging (AID 483;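 active = visual image review flags a hit and inhibition of aggregation exceeds 20%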;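 note: compound exposure lasted 3 days before fixation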;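 for nuclei count: percent of the per-plate median nuclei count of sample wells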). The following applies: exon1htt(103Q)mCFP cell line, aggregate imaging, at 2 µM; inhibition of aggregation: stronger effect = higher value; nuclei count: measured here: cell count, toxicity.
The nature of assay [3]: inhibitors of E-selectin induction by TNFa, primary screen, imaging, HUVEC, immunofluorescence, MLSMR starter and 10KST1 sets (AID 487;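 active = visually confirmed hit in the image check and inhibition above 20%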;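 for inhibition: signal is fraction of cell area covered by stained E-selectin grains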;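 for nuclei count: 100% = median nuclei count of all wells on the same plate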). Conditions: HUVEC TNFalpha-induced E-selectin immunofluorescence imaging, at 2 µM; inhibition: stronger effect = higher value; nuclei count: measured here: cell number, toxicity.
The target of assay [4] is Voltage-gated potassium channel subunit beta-2 (Rattus norvegicus) (UniProt P62483). Briefly: KvBeta enzyme negative modulators, primary screen, biochemical, NADPH fluorescence (AID 622;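 active = fluorescence slope higher than the sample average by over 3 SD, cut at about -0.22 in these data, passing the limit was not always enough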;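 note: slope of raw intensity against log time taken from 70 to 1610 s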). The following applies: recombinant KvBeta, 4-cyanobenzaldehyde reduction, at 10 µM, stronger effect = higher value.
The target is the same in assay [5]. The assay can be described thus: KvBeta positive modulators, primary screen, biochemical, NADPH fluorescence (AID 623;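 active = NADPH fluorescence slope more negative than the mean of all samples by about 3 SD, 99.7% confidence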;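 note: fluorescence intensity change per second fitted from 20 to 320 s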). Conditions: Recombinant KvBeta, NADPH fluorescence decrease slope, 10 min; at 10 µM; stronger effect = lower value.
The target of assay [6] is Muscarinic acetylcholine receptor M4 (Homo sapiens) (UniProt P08173). Briefly: compounds altering M4/GIRK thallium flux, either direction, primary screen, M4 allosteric agonist project, cell-based, HEK293 M4/GIRK, BTC-AM (AID 625;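 active = fluorescence slope after compound addition differing from the mean of all tested samples at 99.7% confidence, mostly higher but some lower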;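 note: thallium influx through GIRK channels coupled to M4 in HEK293 cells with BTC-AM dye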). The following applies: at 10 µM, actives lie on both sides. The method, boiled down: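 Assay system: HEK293 cells with M4 receptor and GIRK channels / Controls: carbachol and DMSO controls / Schedule: 1 h dye loading, 2 min kinetic read / Technique: kinetic fluorescence with BTC-AM dye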

A short description of assay [7]: inhibitors of Sendai virus-induced IRF3 signaling, primary screen, TLR/RLR signaling modifier project, cell-based, Sendai virus stimulus, luciferase, 10K MLSCN set (AID 602276;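 active = inhibition at or above 50% at 10 µM; inactive = inhibition below 50%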;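 note: firefly luciferase from ISG56 promoter only with Renilla not read in this screen; 0% = Sendai virus plus DMSO and 100% = medium plus DMSO without virus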). Conditions: HEK293 RL24 IRF3 luciferase reporter, at 10 µM, stronger effect = higher value.
Assay [8] in a line: inhibitors of poly I:C-induced TLR3 signaling, primary screen, cell-based, poly I:C stimulus, luciferase, 10K MLSCN set (AID 602277). The following applies: HEK293-TLR3 RL24 IRF3 luciferase reporter, at 10 µM, stronger effect = higher value. In general terms: In a reporter assay the amount or activity of a reporter protein is the signal.

Active and inactive are the calls of the source.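 Rule for the calls, unless noted: active = inhibition of the reporter signal at or above 50%; inactive = inhibition below 50%.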

Chain of Muscarinic acetylcholine receptor M4 (Homo sapiens) (P08173 whole entry, looked up): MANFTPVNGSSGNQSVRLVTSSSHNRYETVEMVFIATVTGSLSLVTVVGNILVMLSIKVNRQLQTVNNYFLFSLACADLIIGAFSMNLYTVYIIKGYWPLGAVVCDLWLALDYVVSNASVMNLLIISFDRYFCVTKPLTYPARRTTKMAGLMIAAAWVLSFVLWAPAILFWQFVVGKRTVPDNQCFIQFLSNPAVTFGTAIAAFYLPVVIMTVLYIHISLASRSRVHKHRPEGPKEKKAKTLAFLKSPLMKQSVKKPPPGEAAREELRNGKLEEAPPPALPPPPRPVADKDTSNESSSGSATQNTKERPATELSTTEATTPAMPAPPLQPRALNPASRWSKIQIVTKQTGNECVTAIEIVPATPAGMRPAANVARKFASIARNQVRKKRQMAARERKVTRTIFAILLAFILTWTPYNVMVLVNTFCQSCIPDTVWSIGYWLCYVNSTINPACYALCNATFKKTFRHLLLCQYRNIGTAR
Chain of Voltage-gated potassium channel subunit beta-2 (Rattus norvegicus) (P62483 whole entry, looked up): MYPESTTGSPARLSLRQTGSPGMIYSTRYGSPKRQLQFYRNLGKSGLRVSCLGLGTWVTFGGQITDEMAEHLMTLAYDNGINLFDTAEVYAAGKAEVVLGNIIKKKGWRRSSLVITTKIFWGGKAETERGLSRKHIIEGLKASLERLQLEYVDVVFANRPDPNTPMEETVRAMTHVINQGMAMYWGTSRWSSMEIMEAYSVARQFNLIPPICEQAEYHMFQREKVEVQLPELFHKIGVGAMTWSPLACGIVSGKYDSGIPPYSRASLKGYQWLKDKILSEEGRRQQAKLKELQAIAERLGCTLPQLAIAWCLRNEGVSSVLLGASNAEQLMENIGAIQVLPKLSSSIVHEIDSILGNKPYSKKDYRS

For the compound `Clc1ccc(Cn2ncc3c(NCc4cccnc4)ncnc32)cc1`, the cell count in assay [1] was determined as 321. In addition, the inhibition – broadly, the relative decrease from the control value, in per cent – in assay [1] is -13.5% (inactive); in assay [3], 41.6% (inactive); in assay [7], 13.3% (inactive); in assay [8], -35.2% (inactive). The inhibition of aggregation in assay [2] was -3.5% (inactive). The nuclei count in assay [2] turned out to be 113%; in assay [3], 82%. Moreover, the fluorescence slope was -0.55 (inactive) in assay [4] and 0.00407 (inactive) in assay [6]. In assay [5], the NADPH fluorescence slope was -0.000128 (inactive).
Take `C=C(c1cccc2ccccc12)P(=O)(O)O`: the cell count in assay [1] was found to be 429. For the same compound, the inhibition in assay [1] is 11.9% (inactive); in assay [3], 18.6% (inactive); in assay [7] it was 17.7% (inactive); in assay [8], 22.1% (inactive). In addition, the inhibition of aggregation in assay [2] is 18.4% (inactive). For the same compound, the figures for the nuclei count in assay [2] and in assay [3] were 92.8% and 99.8%, respectively. The fluorescence slope in assay [4] was -0.493 (inactive); in assay [6], 0.00428 (inactive). In assay [5], the NADPH fluorescence slope was -0.000279 (inactive).
In the case of `COc1cccc(-c2nc(-c3ccc(NC(=O)Cc4ccccc4OC)cc3)no2)c1`, in assay [1], the cell count was found to be 429. Also, the inhibition in assay [1] was -1.8% (inactive); in assay [3] it was -68.2% (inactive); in assay [7], 13% (inactive); in assay [8], -45.2% (inactive). Moreover, in assay [2], the inhibition of aggregation is -12.3% (inactive). Moreover, the figures for the nuclei count in assay [2] and in assay [3] were 95.4% and 116%, respectively. Also, the results for the fluorescence slope in assay [4] and in assay [6] were -0.561 (inactive) and 0.0119 (active), respectively. Also, the NADPH fluorescence slope in assay [5] is -1.4e-06 (inactive).
With `COC(=O)CCc1c(C)c(C#N)c2nc3ccccc3n2c1N1CCCC1`, the cell count in assay [1] was found to be 490. Besides, the inhibition in assay [1] was -2.7% (inactive); in assay [3] it was -103% (inactive); in assay [7], 15% (inactive); in assay [8], -5.51% (inactive). Besides, the inhibition of aggregation in assay [2] is 9.1% (inactive). Also, the nuclei count stood at 103% in assay [2] and 159% in assay [3]. Also, the fluorescence slope was -0.0763 (active) in assay [4] and 0.00578 (inactive) in assay [6]. Besides, the NADPH fluorescence slope in assay [5] is -4e-06 (inactive).
As for `O=C(CCn1c(=O)c2sccc2n(CC(=O)NCc2ccco2)c1=O)NCc1ccccc1`, in assay [1], the cell count turned out to be 331. The inhibition was -2.4% (inactive) in assay [1], -60% (inactive) in assay [3], -3.97% (inactive) in assay [7] and -0.766% (inactive) in assay [8]. Also, the inhibition of aggregation in assay [2] was 0% (inactive). The results for the nuclei count in assay [2] and in assay [3] were 100% and 111%, respectively. Moreover, the fluorescence slope in assay [4] is -0.566 (inactive); in assay [6] it was 0.00667 (inactive). For the same compound, the NADPH fluorescence slope in assay [5] was -8.5e-05 (inactive).
On to `C=CS(=O)(=O)c1ccc(Oc2ccc(S(=O)(=O)C=C)cc2)cc1`, for which the cell count in assay [1] is 378. Besides, the inhibition in assay [1] was 70.2% (active); in assay [3], 104% (active); in assay [7] it was 14.1% (inactive); in assay [8], 98.2% (active). For the same compound, in assay [2], the inhibition of aggregation is -3.2% (inactive). Also, the figures for the nuclei count in assay [2] and in assay [3] were 80.8% and 121%, respectively. Besides, the fluorescence slope is -0.5 (inactive) in assay [4] and 0.00487 (inactive) in assay [6]. Also, in assay [5], the NADPH fluorescence slope is -2.6e-05 (inactive).
As to `O=C(CN1CCOCC1)Nc1cccc(C(=O)Nc2cccc(C(F)(F)F)c2)c1`, in assay [1], the cell count worked out at 199. For the same compound, the inhibition in assay [1] was 4.3% (inactive); in assay [3], 1.6% (inactive); in assay [7], 7.38% (inactive); in assay [8], -4.66% (inactive). Further, the inhibition of aggregation in assay [2] is 12.5% (inactive). Also, the nuclei count in assay [2] was found to be 90.7%; in assay [3], 89.1%. Besides, the fluorescence slope in assay [4] is -0.574 (inactive); in assay [6], 0.0065 (inactive). In addition, in assay [5], the NADPH fluorescence slope is -6e-05 (inactive).
Take `Cc1c(=O)n(OCc2ccccn2)c2ccccc2[n+]1[O-]`: the cell count in assay [1] was 208. Besides, the inhibition is -18.3% (inactive) in assay [1], 14.4% (inactive) in assay [3], 11.7% (inactive) in assay [7] and 16.8% (inactive) in assay [8]. In addition, the inhibition of aggregation in assay [2] is 27.8% (inactive). The nuclei count turned out to be 112% in assay [2] and 89.2% in assay [3]. The values for the fluorescence slope in assay [4] and in assay [6] were -0.412 (inactive) and 0.00625 (inactive), respectively. Further, in assay [5], the NADPH fluorescence slope was -1.8e-05 (inactive).
Take `CCCCN(c1ccccc1)S(=O)(=O)c1ccc2c(c1)CCN2C(=O)CCC(=O)O`: the cell count in assay [1] was determined as 648. Besides, the inhibition in assay [1] is 1.3% (inactive); in assay [3], -65.5% (inactive); in assay [7], 22.6% (inactive); in assay [8], 99.4% (active). Also, in assay [2], the inhibition of aggregation is 7.8% (inactive). Moreover, the nuclei count in assay [2] came to 112%; in assay [3] it was 117%. Also, the fluorescence slope in assay [4] was -0.526 (inactive); in assay [6], 0.00543 (inactive). In assay [5], the NADPH fluorescence slope was 5.3e-05 (inactive).
In the case of `CCOc1ccccc1NC(=O)N1C2CCCC1CC(NC(=O)C1CC1)C2` (centres undefined), the cell count in assay [1] turned out to be 417. The inhibition in assay [1] is -3.2% (inactive); in assay [3], -75.6% (inactive); in assay [7] it was 17.1% (inactive); in assay [8], 23.8% (inactive). In assay [2], the inhibition of aggregation is 6.6% (inactive). Moreover, the nuclei count in assay [2] was determined as 110%; in assay [3] it was 97.6%. The fluorescence slope in assay [4] was -0.515 (inactive); in assay [6] it was 0.00474 (inactive). The NADPH fluorescence slope in assay [5] is 4.4e-06 (inactive).
With `CCN(c1cccc(C)c1)S(=O)(=O)c1ccc2[nH]c(=O)c(=O)[nH]c2c1`, the cell count in assay [1] was found to be 415. For the same compound, the inhibition in assay [1] is 6.2% (inactive); in assay [3], -8.3% (inactive); in assay [7], 12.5% (inactive); in assay [8], 21.6% (inactive). In addition, the inhibition of aggregation in assay [2] was 7.1% (inactive). Further, the nuclei count came to 93.5% in assay [2] and 98% in assay [3]. In addition, the fluorescence slope in assay [4] was -0.514 (inactive); in assay [6], 0.00491 (inactive). Also, the NADPH fluorescence slope in assay [5] is -0.000128 (inactive).
Turning to `O=C1CN(C(=O)CN2CCCC2)C(c2ccccc2)c2cc(Br)ccc2N1` (centres undefined), in assay [1], the cell count is 393. Moreover, the inhibition in assay [1] is -1.2% (inactive); in assay [3], -23.4% (inactive); in assay [7], -0.203% (inactive); in assay [8], 21.9% (inactive). The inhibition of aggregation in assay [2] is -15.4% (inactive). The values for the nuclei count in assay [2] and in assay [3] were 83.1% and 123%, respectively. The fluorescence slope in assay [4] was -0.512 (inactive); in assay [6], 0.00427 (inactive). Further, the NADPH fluorescence slope in assay [5] is -6.6e-05 (inactive).
As to `Cc1nc(NC2=NCN(CCc3ccccc3)CN2)nc2c(C)cccc12`, the cell count in assay [1] is 428. For the same compound, the inhibition in assay [1] was 46.4% (active); in assay [3] it was -18.7% (inactive); in assay [7], 27.7% (inactive); in assay [8], 28.3% (inactive). For the same compound, the inhibition of aggregation in assay [2] was -2.2% (inactive). Also, the nuclei count turned out to be 79.5% in assay [2] and 104% in assay [3]. Also, the fluorescence slope in assay [4] is -0.457 (inactive); in assay [6] it was 0.0048 (inactive). In addition, in assay [5], the NADPH fluorescence slope was -1.3e-05 (inactive).
As for `CC1CCCCN1CCNC(=O)c1ccc2c(=O)n(CCc3ccccc3)c(=O)[nH]c2c1` (centres undefined), the cell count in assay [1] amounted to 105. The inhibition in assay [1] was 116% (active); in assay [3], -3.9% (inactive); in assay [7], 2.66% (inactive); in assay [8], -7.7% (inactive). Moreover, the inhibition of aggregation in assay [2] was 12.7% (inactive). For the same compound, the nuclei count worked out at 91.2% in assay [2] and 119% in assay [3]. Moreover, the figures for the fluorescence slope in assay [4] and in assay [6] were -0.279 (inactive) and 0.00585 (inactive), respectively. Also, the NADPH fluorescence slope in assay [5] was -3.6e-05 (inactive).
